From the EternaBench riboswitch data

Tested on: MS2 coat protein
Experiment: apparent Kd, MS2 coat protein; higher = weaker binding; RNA-MaP array; FMN 200 µM where present
How it was run: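 Stalled E. coli RNA polymerase transcribed the designs on Illumina sequencing-chip clusters. SNAP-549-labelled MS2 coat protein was titrated from 0.7 or 1.5 nM, doubling to 3 µM, without and then with constant ligand, in 100 mM Tris-HCl pH 7.5, 80 mM KCl, 4 mM MgCl2, BSA, DTT, yeast tRNA and Tween-20. Per-cluster binding curves were fitted to green signal normalised to red-channel RNA signal and control-cluster median Fmax. The apparent Kd is the median of the filtered fits.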

[1] = designed as: OFF switch for flavin mononucleotide, no ligand
[2] = ligand present: flavin mononucleotide, designed as: OFF switch for flavin mononucleotide
[3] = designed as: ON switch for flavin mononucleotide, no ligand
[4] = ligand present: flavin mononucleotide, designed as: ON switch for flavin mononucleotide

Sequence | apparent Kd [1] [nM] | apparent Kd [2] [nM] | apparent Kd [3] [nM] | apparent Kd [4] [nM]
AUUUAAUUUAAUAAGAUCACAUGAGGAUCACCCAUGUAUAUAUAGGAUAUCAGCUCGUGUAGAGCUGAGAAGGAUAUAUACUAU | 316 | 204 |  | 
GCAGCACAGAUUUACAUGAGGAUCACCCAUGUCUAUUAAGAUGAGGAUAUGCAUCGAAUGAAGUUGCAGAAGGCAUUGUGCUGC |  |  | 6.77 | 5.78
GGUCGUCACAUCUACAUGAGGAUCACCCAUGUCAAAAGACAUGAGGAUAUGCUACCUAAUUGGUAGCAGAAGGCAUGGACGACC |  |  | 1290 | 72
AAUUAAUUAAUACAUGAGGAUCACCCAUGUAAUUAUUAGAUCUAGGAUAUCAGCUCGUUUAGAGCUGAGAAGGAGAUCACAUGU |  |  | 19.2 | 14.6
GCGGUACAUGAGGAUCACCCAUGUCAGGAUAUCCGCUGUUUGUUGAUUGGCAGGCGGUGGAGAAGGGACUUCGC | 35.2 | 33.4 |  | 
ACAUGCAUAGCGAUAUGAUCGAGAGAUCAUGUCGCUAAAUUUAGAAGGACAUGAGGAUCACCCAUGUAGGAUAUGGGAGCAUGA |  |  | 44.7 | 11.1
UUUAUACAUGAGGAUCACCCAUGUCAAUGUAGUCGAGGAUAUGGGCAGCCGUGAGGCGUACUAGAAGGCGAAGAGG |  |  | 203 | 64.9
UAAGAUUAUUGAGGAUAUGGUAAUUUUUAUUAACCAGAAGGCAAACUCAACAUGAGGAUCACCCAUGUAUAAAGGGUAUUAGUU | 68 | 63.4 |  | 
GGAUGACAAAGUCAUCCUAUUCGAACAUGAGGAUCACCCAUGUAGGAUAUGCUACAGAAACUGUAGCAGAAGGACAUGUGCUUU | 34.1 | 151 |  | 
CACUCGUGUCUAGGAUAUGAGUGACAAGCGCGAGAUUUUCUCGCUGCUAGCUCAGAAGGAGACAUGAGGAUCACCCAUGUAAGG | 144 | 25.4 |  | 
UGUUAAUAUCGAGGAUAUGUCUAGACACAUGAGGAUCACCCAUGUAUGUGUAUAGAAGGCGAUAUUAACAGCAUGUUACAUGCG |  |  | 37.2 | 17.4
AUAUAGCGAGGAUAUACAUGAGGAUCACCCAUGUGGUAGUAGAUACGGUAGAGCUAGUGUAGAAGGCGCUAUGA | 463 | 160 |  | 
CAGGUAGACUGAGGAUAUACAAUAAACAGCUAGUCUAUCUAGCUGUCUACAUGAGGAUCACCCAUGUAGAAGGCAGUCUGCCUG | 17 | 17.4 |  | 
AAUAACAGAGGAUAUACUAUUUUAUGUAUUUAUUAUUUUGAACAUGAGGAUCACCCAUGUAGAAGGCUGAGUAA | 27.5 | 23.1 |  | 
GUACGUGGACAGAAGGUGACAUGAGGAUCACCCAUGUUAGUUCGGGUACGAGCGAUCCGCGUGAUUGAGGAUAUGUCUGCGGGC | 69.1 | 175 |  | 
UAUACUAGAUAGGAUAUACUAUAUAUAUUAUUCGUAGAAGGAUCUACAUGAGGAUCACCCAUGUUAACAGCAGU | 47.6 | 37 |  | 
CUGUUAUAGGUCCAGUUUUACAACAUGAGGAUCACCCAUGUGCAGGAUAUCGUGUUAAUUUUCAUCGAGAAGGGCAUAGUCACG | 37.6 | 105 |  | 
CACAAUCUAUCUGAGGAUAUCAUGAAAAAAACAUGAGGAUCACCCAUGUGCAGGAAAACUGCAUAUGAGAAGGCAGAUAGAUUGU |  |  | 770 | 28.4
UUAGGACGAAACAUGAGGAUCACCCAUGUGUUAUAAUUAAUAUAGGAUAUGUUUAUACUUUUUGGGCAGAAGGAUGAUAAUGCU |  |  | 19.7 | 15.4
CGCCGACAUGAGGAUCACCCAUGUCACAUCUGGUCAGGAUAUGGUGUGGUUUGGCUAUUGCCAGAAGGGACCUCAG |  |  | 101 | 102
ACUUGUAAGCAGAAGGCAGUCAUUAUAUUCAUCAUGUAGACAUGAGGAUCACCCAUGUAGAGUACUGAGGAUAUGCAUCGAUAG | 6.41 | 8.85 |  | 
UAACAAAUUGUCAGGAUAUCAGUCCCGGCCCAGAUUGAGAAGGGACAUGAGGAUCACCCAUGUAUGAUUCUCAG |  | 114 |  | 
CCUUCUCGUGUCAGGAUAUCCACUCAUCGAAAUUAGGAGAAGGGACAUGAGGAUCACCCAUGUAUACAUGCCAG | 73 | 102 |  | 
GUCAGCUCGUGAGGAUAUAGAACACUGCUUCGGCAGUGUAUUAAGAUCACAUGAGGAUCACCCAUGUAGAAGGCACGAGCUGAU | 5.12 | 9.33 |  | 

Sequence | apparent Kd [1] [nM] | apparent Kd [2] [nM] | apparent Kd [3] [nM] | apparent Kd [4] [nM]
GACACUAUGUUUGUCAGAUAGAGAGAGGAUAUGGGUCAUGAGACAUGAGGAUCACCCAUGUUUAAUCAGAAGGCUCGAGUACGA |  |  | 30.7 | 15.6
GUGCCUUGGGAGAAGGCAGUAUGCAAAGCAUCCUGAGGAUAUUCAUACCGGAAACGGACAUGAGGAUCACCCAUGUGGCACAAA |  |  | 864 | 57
CCGACGAAAGUCGAACGAUGUAGCAGAAGGACAUGAGGAUCACCCAUGUCAGCUGUAACAGCCAUGUAGGAUAUGCUACAUCGC | 4.16 | 5.51 |  | 
ACUUGCUUGCAGAAGGGUGACAUGAGGAUCACCCAUGUAGCGGGCUGGCGUAAAGUCAGCGCGCCACAGGAUAUGCAGGCCUCG |  |  | 61.2 | 47.6
AAAUGACAUGAGGAUCACCCAUGUCCACCAAAUGGAGGAUAUUGGACGGCAAAACGUUGUUAAGAAGGCCGAAAUU |  |  | 27.6 | 22.3
AUAAUGUGAGGAUAUCAGUCGACUAGCUGCGGCUAGUCGACUGAGAAGGCACAUGAGGAUCACCCAUGUGUUUC | 17.9 | 40.8 |  | 
AAACAAGGAUCAGGAUAUGUGAAAGUAGACCGACAUGAGGAUCACCCAUGUACGACAAGACUCGUACAGAAGGGAUGCACAUGA |  |  | 73.3 | 165
GUAGGAAUCACAGGAUAUGCAUGCGCCGCUUCGUUCUACAUGAGGAUCACCCAUGUGUGGUCCGUGUAGAAGGGUGUUUGCUAC |  |  | 33.9 | 11.6
GUCAGCUCGUGAGGAUAUACAACACUGCUUCGGCAGUGUAUUAAGAUCACAUGAGGAUCACCCAUGUAGAAGGCACGACCUGAU | 14.1 | 257 |  | 
GCCAUCGCGUGAGGAUAUGCUCCGGUUUCCGGAGCAGAAGGCAUGUCAUUAGACAUGAGGAUCACCCAUGUAGUUAAGAUGGCA |  |  | 562 | 18.2
GGAUAGGACAGAGGAUAUACGUGCUAGAGAUACUAGCAAAAUUUCCACACAUGAGGAUCACCCAUGUAGAAGGCUGUCCUAUCG |  | 7.57 |  | 
GCACUGGAUGUAGGAUAUCAGGACGAUAAGUCCUGAGAAGGACAUGAGGAUCACCCAUGUAAAAUCUCACCAGUGCAUAAUAUA | 13.6 | 16.6 |  | 
AAGAAACAUGAGGAUCACCCAUGUAAAUUUAAGAGAGGAUAUCGUACAUGGAAGAUUUAACGAGAAGGCUCUAGAA |  |  | 26 | 16.1
GGGUACAUCGGAGGAUAUCUUGUAAAUACAUGAGGAUCACCCAUGUCGAUGGAGACAUCGGAGAUUGAGAAGGCCGAUGUACCG |  |  | 8.03 | 5.36
AGAUCACAUGAGGAUCACCCAUGUCAGGAUAUGAUACUAUGUACUUCGGUACAUAGUAUCAGAAGGGAUAUAAA | 70.7 | 239 |  | 
AAAGAGGCGGAUCGCAACUACCAGCAGGAUAUGGGUGUUUUUACAUGAGGAUCACCCAUGUACAUCUAGAAGGGUUGGGUGUCC |  |  | 576 | 76.6
AAGGCGCUAGCAGGAUAUGUACAUGAGGAUCACCCAUGUAAAUCUGUAUCUGGUGAAGCGCAAGUAUAGAAGGGCUAACGCUGG | 4.71 | 6.2 |  | 
UGCUGGUGACAGCAUCCAUCAAAACAUGAGGAUCACCCAUGUAGAAGGCUGUACGGUUACCGUACAGAGGAUAUACAAUGAUGA | 13.9 | 22.2 |  | 
UUAUUUAUGUAAGGAUAUCGAUGAUAUACACAUCCGACAUGAGGAUCACCCAUGUUUUAUUUUGUCGAGAAGGUACAUUGUCGG |  |  | 56.2 | 47
CCAUGACCGGAGAAGGCAGUUUGUGGGCCUGUUCCUGUCGGAUACAUGAGGAUCACCCAUGUACCUGAGGAUAUCUGGUCGCAG | 5.06 | 6.13 |  | 
CGAUUUGUAGGAUAUGUAUGAGUAAUCCCUUUUUAUGAAGAACAUGAGGAUCACCCAUGUAGAAGGGCAUUGUA | 19.6 | 17.6 |  | 
CUUUUGUGAGGAUAUUGGUAGUAAAUGAAUAAAAUUAUUACCGAGAAGGUACAUGAGGAUCACCCAUGUUCCUC | 19.4 | 27.9 |  | 
AGGUAAGACUUAAUUGUGCUGGUGAGAAGGCUACUGGUUGUGGUCUACAUGAGGAUCACCCAUGUUGAGGAUAUCAUCGGUAUC | 606 | 72.7 |  | 
CAGCGAUAGCUGAAUGGUACAUGGGAGGAUAUGGGAAGAUACAUGAGGAUCACCCAUGUUAAAUACUAGAAGGCCCAUGUACCU |  |  | 14.9 | 5.45
